According to ChEMBL document CHEMBL4270612, “Discovery of dual GyrB/ParE inhibitors active against Gram-negative bacteria” (Eur J Med Chem, 2018):
Converted amounts (≈) assume the structure as drawn.

How the values were obtained:
[1] = test system: Pseudomonas aeruginosa; assay: Antibacterial activity against Pseudomonas aeruginosa ARC3509 after 24 hrs by broth microdilution method; format: functional; conditions: ARC3509, 24 h
Method in brief: (§1)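 Broth microdilution per CLSI. Bacterial suspension adjusted to 1×10^6 CFU/mL in cation-adjusted Mueller–Hinton broth and mixed 1:1 with 2-fold serial compound dilutions. Final DMSO 2.5% v/v. Plates incubated at 35 °C with shaking at 140 rpm for 24 h.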

[2] = test system: Acinetobacter baumannii; assay: Antibacterial activity against Acinetobacter baumannii ARC3484 after 24 hrs by broth microdilution method; format: functional; conditions: ARC3484, 24 h
Method in brief: (§2)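 Broth microdilution per CLSI. Bacterial suspension adjusted to 1×10^6 CFU/mL in cation-adjusted Mueller–Hinton broth and mixed 1:1 with 2-fold serial compound dilutions. Plates incubated at 35 °C with shaking at 140 rpm for 24 h.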

[3] = test system: Acinetobacter baumannii; assay: Antibacterial activity against Acinetobacter baumannii ARC3882 after 24 hrs by broth microdilution method; format: functional; conditions: ARC3882, 24 h; method in brief: as §1
[4] = test system: Haemophilus influenzae; assay: Antibacterial activity against Haemophilus influenzae ATCC 49247 after 24 hrs by broth microdilution method; format: functional; conditions: ATCC 49247, 24 h; method in brief: as §1
[5] = test system: Acinetobacter baumannii; assay: Antibacterial activity against Acinetobacter baumannii ARC3486 after 24 hrs by broth microdilution method; format: functional; conditions: ARC3486, 24 h; method in brief: as §1
[6] = test system: Pseudomonas aeruginosa; assay: Antibacterial activity against Pseudomonas aeruginosa ARC4060 after 24 hrs by broth microdilution method; format: functional; conditions: ARC4060, 24 h; method in brief: as §1
[7] = test system: Pseudomonas aeruginosa; assay: Antibacterial activity against Pseudomonas aeruginosa ARC3505 after 24 hrs by broth microdilution method; format: functional; conditions: ARC3505, 24 h; method in brief: as §1
[8] = test system: Pseudomonas aeruginosa; assay: Antibacterial activity against Pseudomonas aeruginosa ARC003 after 24 hrs by broth microdilution method; format: functional; conditions: ARC003, 24 h; method in brief: as §1
[9] = test system: Acinetobacter baumannii; assay: Antibacterial activity against Acinetobacter baumannii ARC3489 after 24 hrs by broth microdilution method; format: functional; conditions: ARC3489, 24 h; method in brief: as §1
[10] = test system: Acinetobacter baumannii; assay: Antibacterial activity against Acinetobacter baumannii ARC2675 after 24 hrs by broth microdilution method; format: functional; conditions: ARC2675, 24 h; method in brief: as §2
[11] = test system: Pseudomonas aeruginosa; assay: Antibacterial activity against Pseudomonas aeruginosa PAO1 after 24 hrs by broth microdilution method; format: functional; conditions: PAO1, 24 h; method in brief: as §1
[12] = test system: Acinetobacter baumannii; assay: Antibacterial activity against Acinetobacter baumannii ARC3658 after 24 hrs by broth microdilution method; format: functional; conditions: ARC3658, 24 h; method in brief: as §1
[13] = test system: Acinetobacter baumannii; assay: Antibacterial activity against Acinetobacter baumannii ARC3515 after 24 hrs by broth microdilution method; format: functional; conditions: ARC3515, 24 h; method in brief: as §1
[14] = Growth inhibition of human A549 cells; format: cell-based
[15] = test system: Acinetobacter baumannii; assay: Antibacterial activity against Acinetobacter baumannii ARC3493 after 24 hrs by broth microdilution method; format: functional; conditions: ARC3493, 24 h; method in brief: as §1
[16] = test system: Streptococcus pyogenes; assay: Antibacterial activity against Streptococcus pyogenes ARC838 after 24 hrs by broth microdilution method; format: functional; conditions: ARC838, 24 h; method in brief: as §2
[17] = test system: Escherichia coli; assay: Antibacterial activity against tolC deficient Escherichia coli after 24 hrs by broth microdilution method; format: functional
Method in brief: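 Broth microdilution per CLSI guidelines. Inoculum adjusted to 1×10^6 CFU/mL in cation-adjusted Mueller–Hinton broth, added 1:1 to 2-fold serial compound dilutions; final DMSO 2.5% v/v. Plates incubated 35 °C, 140 rpm, 24 h.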

[18] = test system: Acinetobacter baumannii; assay: Antibacterial activity against Acinetobacter baumannii ARC3492 after 24 hrs by broth microdilution method; format: functional; conditions: ARC3492, 24 h; method in brief: as §2
[19] = test system: Acinetobacter baumannii; assay: Antibacterial activity against Acinetobacter baumannii ARC3495 after 24 hrs by broth microdilution method; format: functional; conditions: ARC3495, 24 h; method in brief: as §1
[20] = test system: Pseudomonas aeruginosa; assay: Antibacterial activity against Pseudomonas aeruginosa ARC3729 after 24 hrs by broth microdilution method; format: functional; conditions: ARC3729, 24 h; method in brief: as §1
[21] = test system: Staphylococcus aureus; assay: Antibacterial activity against Staphylococcus aureus ATCC 29213 after 24 hrs in presence of 2% human albumin by broth microdilution method; format: functional; conditions: ATCC 29213, 24 h
[22] = test system: Pseudomonas aeruginosa; assay: Antibacterial activity against Pseudomonas aeruginosa ARC4068 after 24 hrs by broth microdilution method; format: functional; conditions: ARC4068, 24 h; method in brief: as §2
[23] = test system: Staphylococcus aureus; assay: Antibacterial activity against Staphylococcus aureus ATCC 29213 after 24 hrs by broth microdilution method; format: functional; conditions: ATCC 29213, 24 h; method in brief: as §1
[24] = test system: Pseudomonas aeruginosa; assay: Antibacterial activity against Pseudomonas aeruginosa ARC3506 after 24 hrs by broth microdilution method; format: functional; conditions: ARC3506, 24 h; method in brief: as §1
[25] = test system: Candida albicans; assay: Antifungal activity against Candida albicans ATCC 90028 after 24 hrs by broth microdilution method; format: functional; conditions: ATCC 90028, 24 h
[26] = test system: Staphylococcus aureus; assay: Antibacterial activity against methicillin-resistant Staphylococcus aureus FQ-R after 24 hrs by broth microdilution method; format: functional
Method in brief: (§3)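 Broth microdilution per CLSI. Bacterial suspensions adjusted to 1×10^6 CFU/mL in cation-adjusted Mueller–Hinton broth, mixed 1:1 with 2-fold serial compound dilutions (final DMSO 2.5% v/v). Incubation 35 °C, 140 rpm, 24 h.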

[27] = test system: Pseudomonas aeruginosa; assay: Antibacterial activity against Pseudomonas aeruginosa ARC3502 after 24 hrs by broth microdilution method; format: functional; conditions: ARC3502, 24 h; method in brief: as §2
[28] = test system: Acinetobacter baumannii; assay: Antibacterial activity against Acinetobacter baumannii ARC2728 after 24 hrs by broth microdilution method; format: functional; conditions: ARC2728, 24 h; method in brief: as §1
[29] = test system: Acinetobacter baumannii; assay: Antibacterial activity against Acinetobacter baumannii ARC3659 after 24 hrs by broth microdilution method; format: functional; conditions: ARC3659, 24 h; method in brief: as §1
[30] = test system: Pseudomonas aeruginosa; assay: Antibacterial activity against Pseudomonas aeruginosa ARC3612 after 24 hrs by broth microdilution method; format: functional; conditions: ARC3612, 24 h; method in brief: as §1
[31] = test system: Acinetobacter baumannii; assay: Antibacterial activity against Acinetobacter baumannii ARC3513 after 24 hrs by broth microdilution method; format: functional; conditions: ARC3513, 24 h; method in brief: as §1
[32] = test system: Acinetobacter baumannii; assay: Antibacterial activity against Acinetobacter baumannii ARC2674 after 24 hrs by broth microdilution method; format: functional; conditions: ARC2674, 24 h; method in brief: as §1
[33] = test system: Enterobacter cloacae; assay: Antibacterial activity against Enterobacter cloacae ARC3528 after 24 hrs by broth microdilution method; format: functional; conditions: ARC3528, 24 h; method in brief: as §1
[34] = test system: Acinetobacter baumannii; assay: Antibacterial activity against Acinetobacter baumannii ARC2779 after 24 hrs by broth microdilution method; format: functional; conditions: ARC2779, 24 h; method in brief: as §1
[35] = test system: Acinetobacter baumannii; assay: Antibacterial activity against Acinetobacter baumannii ARC2782 after 24 hrs by broth microdilution method; format: functional; conditions: ARC2782, 24 h; method in brief: as §1
[36] = test system: Pseudomonas aeruginosa; assay: Antibacterial activity against Pseudomonas aeruginosa harboring MexABCDXY deletion mutant after 24 hrs by broth microdilution method; format: functional; method in brief: as §3
[37] = test system: Staphylococcus aureus; assay: Antibacterial activity against methicillin-resistant Staphylococcus aureus USA100 after 24 hrs by broth microdilution method; format: functional; conditions: USA100, 24 h; method in brief: as §3
[38] = Thermodynamic solubility of the compound at pH 7.4; format: physicochemical; conditions: buffer, read-out: Therm_solubility
[39] = test system: Pseudomonas aeruginosa; assay: Antibacterial activity against Pseudomonas aeruginosa ARC3756 after 24 hrs by broth microdilution method; format: functional; conditions: ARC3756, 24 h; method in brief: as §2
[40] = test system: Escherichia coli; assay: Antibacterial activity against Escherichia coli after 24 hrs by broth microdilution method; format: functional; method in brief: as §1
[41] = test system: Pseudomonas aeruginosa; assay: Antibacterial activity against Pseudomonas aeruginosa ARC3607 after 24 hrs by broth microdilution method; format: functional; conditions: ARC3607, 24 h; method in brief: as §1
[42] = test system: Acinetobacter baumannii; assay: Antibacterial activity against Acinetobacter baumannii ARC2780 after 24 hrs by broth microdilution method; format: functional; conditions: ARC2780, 24 h; method in brief: as §2
[43] = test system: Enterococcus faecalis; assay: Antibacterial activity against Enterococcus faecalis ATCC 29212 after 24 hrs by broth microdilution method; format: functional; conditions: ATCC 29212, 24 h; method in brief: as §1

CCNC(=O)Nc1cc(-c2nc(C3CC3)cs2)c(-c2cc(-c3n[nH]c(=O)o3)cnc2N2C3CCC2CN(C)C3)cn1
MIC [1]: 4 µg/mL (≈ 6.97 µM) | MIC [2]: 2 µg/mL (≈ 3.49 µM) | MIC [3]: 1 µg/mL (≈ 1.74 µM) | MIC [4]: < 0.06 µg/mL | MIC [5]: 2 µg/mL (≈ 3.49 µM) | MIC [6]: 4 µg/mL (≈ 6.97 µM) | MIC [7]: 4 µg/mL (≈ 6.97 µM) | MIC [8]: 1 µg/mL (≈ 1.74 µM) | MIC [9]: 1 µg/mL (≈ 1.74 µM) | MIC [10]: 2 µg/mL (≈ 3.49 µM) | MIC [11]: 1.14 µg/mL (≈ 1.99 µM) | MIC [12]: 1 µg/mL (≈ 1.74 µM) | MIC [13]: 2 µg/mL (≈ 3.49 µM) | GI50 [14]: > 25 µM | MIC [15]: 1 µg/mL (≈ 1.74 µM) | MIC [16]: < 0.06 µg/mL | MIC [17]: 0.11 µg/mL (≈ 0.192 µM) | MIC [18]: 1 µg/mL (≈ 1.74 µM) | MIC [19]: 0.5 µg/mL (≈ 0.872 µM) | MIC [20]: 4 µg/mL (≈ 6.97 µM) | MIC [21]: < 0.06 µg/mL | MIC [22]: 4 µg/mL (≈ 6.97 µM) | MIC [23]: < 0.06 µg/mL | MIC [24]: 2 µg/mL (≈ 3.49 µM) | MIC [25]: > 64 µg/mL | MIC [26]: < 0.06 µg/mL | MIC [27]: 4 µg/mL (≈ 6.97 µM) | MIC [28]: 1 µg/mL (≈ 1.74 µM) | MIC [29]: 1 µg/mL (≈ 1.74 µM) | MIC [30]: 4 µg/mL (≈ 6.97 µM) | MIC [31]: 4 µg/mL (≈ 6.97 µM) | MIC [32]: 4 µg/mL (≈ 6.97 µM) | MIC [33]: 16 µg/mL (≈ 27.9 µM) | MIC [34]: 1 µg/mL (≈ 1.74 µM) | MIC [35]: 1 µg/mL (≈ 1.74 µM) | MIC [36]: 0.23 µg/mL (≈ 0.401 µM) | MIC [37]: < 0.06 µg/mL | solubility thermodynamic [38]: 65.8 µM (≈ 37.7 µg/mL) | MIC [39]: 4 µg/mL (≈ 6.97 µM) | MIC [40]: 0.57 µg/mL (≈ 0.994 µM) | MIC [41]: 4 µg/mL (≈ 6.97 µM) | MIC [42]: 0.5 µg/mL (≈ 0.872 µM) | MIC [43]: < 0.06 µg/mL
